Laboratory results from ChEMBL document CHEMBL1914324, “Discovery of novel spirocyclic inhibitors of fatty acid amide hydrolase (FAAH). Part 2. Discovery of 7-azaspiro[3.5]nonane urea PF-04862853, an orally efficacious inhibitor of fatty acid amide hydrolase (FAAH) for pain” (Bioorg Med Chem Lett, 2011).

Experiments:
[1] = target: T1, Fatty-acid amide hydrolase 1 (Rattus norvegicus) (UniProt P97612); assay: Ratio of Kinact to Ki for rat FAAH activity
T1 sequence (whole entry): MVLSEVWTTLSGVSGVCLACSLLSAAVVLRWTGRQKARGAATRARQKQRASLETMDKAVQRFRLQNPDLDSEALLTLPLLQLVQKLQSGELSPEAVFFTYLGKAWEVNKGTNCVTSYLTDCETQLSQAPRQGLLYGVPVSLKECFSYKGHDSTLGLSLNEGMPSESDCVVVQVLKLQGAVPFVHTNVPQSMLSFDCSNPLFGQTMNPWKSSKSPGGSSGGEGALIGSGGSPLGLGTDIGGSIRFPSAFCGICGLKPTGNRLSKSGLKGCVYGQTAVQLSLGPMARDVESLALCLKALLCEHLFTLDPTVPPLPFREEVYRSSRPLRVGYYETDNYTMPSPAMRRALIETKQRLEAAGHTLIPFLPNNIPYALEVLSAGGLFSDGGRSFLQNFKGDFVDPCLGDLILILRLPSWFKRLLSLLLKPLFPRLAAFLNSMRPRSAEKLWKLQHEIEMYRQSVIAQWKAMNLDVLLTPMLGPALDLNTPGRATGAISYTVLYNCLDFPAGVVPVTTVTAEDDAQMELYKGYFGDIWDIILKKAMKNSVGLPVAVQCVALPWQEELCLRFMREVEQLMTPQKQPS
Procedure, shortened: (§1)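 kinact/Ki determined against human and rat FAAH. Each value is the average of at least two independent determinations.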

[2] = target: T2, Fatty-acid amide hydrolase 1 (Homo sapiens) (UniProt O00519); assay: Ratio of Kinact to Ki for human FAAH activity; procedure, shortened: as §1
T2 sequence (whole entry): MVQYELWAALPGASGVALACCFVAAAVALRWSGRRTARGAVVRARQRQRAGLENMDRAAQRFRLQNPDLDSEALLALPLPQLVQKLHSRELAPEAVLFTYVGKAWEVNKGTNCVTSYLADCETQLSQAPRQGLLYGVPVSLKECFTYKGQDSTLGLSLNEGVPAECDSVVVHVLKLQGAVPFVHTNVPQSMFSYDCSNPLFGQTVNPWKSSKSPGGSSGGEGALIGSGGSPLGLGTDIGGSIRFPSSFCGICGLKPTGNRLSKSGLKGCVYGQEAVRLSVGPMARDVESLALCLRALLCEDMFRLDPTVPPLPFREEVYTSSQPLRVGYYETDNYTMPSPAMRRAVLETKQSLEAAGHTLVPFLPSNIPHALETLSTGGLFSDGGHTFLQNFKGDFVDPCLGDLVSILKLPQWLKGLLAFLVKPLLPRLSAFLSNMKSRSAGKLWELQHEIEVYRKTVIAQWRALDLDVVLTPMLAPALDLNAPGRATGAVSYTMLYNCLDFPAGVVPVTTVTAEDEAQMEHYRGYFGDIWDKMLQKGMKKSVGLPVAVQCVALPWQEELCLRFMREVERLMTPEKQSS

| Structure (SMILES) | Ratio [1] [M⁻¹ s⁻¹] | Ratio [2] [M⁻¹ s⁻¹] |
| --- | --- | --- |
| COc1ccccc1C1CC2(CCN(C(=O)Nc3onc(C)c3C)CC2)C1 | 265 | 2640 |
| Cc1noc(NC(=O)N2CCC3(CC2)CC(c2cccc(Oc4ccc(C(F)(F)F)cn4)c2)C3)c1C | 9460 |  |
| Cc1noc(NC(=O)N2CCC3(CC2)CC(c2ccc(OC(F)(F)F)cc2)C3)c1C | 229 | 353 |
| Cc1noc(NC(=O)N2CCC3(CC2)CC(c2cccc(C(F)(F)F)c2)C3)c1C | 3690 | 3060 |
| Cc1noc(NC(=O)N2CCC3(CC2)CC(c2cccc(C#N)c2)CO3)c1C (racemic) | 999 | 243 |
| Cc1noc(NC(=O)N2CCC3(CC2)CC(c2cccc(C(F)(F)F)c2)CO3)c1C (racemic) | 2680 | 1330 |
| Cn1nnc(NC(=O)N2CCC3(CC2)CC(c2cccc(OC(F)(F)F)c2)C3)n1 | 152 | 165 |
| Cc1noc(NC(=O)N2CCC3(CC2)CC(c2ccc(C(F)(F)F)cc2)C3)c1C | 348 | 245 |
| Cc1onc(NC(=O)N2CCC3(CC2)CC(c2cccc(OC(F)(F)F)c2)C3)c1C | 34.2 | 64 |
| Cc1cccc(C2CC3(CCN(C(=O)Nc4onc(C)c4C)CC3)C2)c1 | 1620 | 2870 |
| CCc1noc(NC(=O)N2CCC3(CC2)CC(c2cccc(OC(F)(F)F)c2)C3)c1C | 1660 | 1650 |
| Cn1nnnc1NC(=O)N1CCC2(CC1)CC(c1cccc(Cl)c1)CO2 (centres undefined) | 1970 | 5600 |
| Cc1noc(NC(=O)N2CCC3(CC2)CC(c2ccc(Cl)cc2)C3)c1C | 2070 | 2030 |
| Cc1noc(NC(=O)N2CCC3(CC2)CC(c2cccc(OC(F)(F)F)c2)CO3)c1C (racemic) | 3110 | 1800 |
| CCc1c(C)noc1NC(=O)N1CCC2(CC1)CC(c1cccc(OC(F)(F)F)c1)C2 |  | 338 |
| Cc1noc(NC(=O)N2CCC3(CC2)CC(c2cccc(Cl)c2)CO3)c1C (stereo in doubt; form 2) | 3830 | 2590 |

| Structure (SMILES) | Ratio [1] [M⁻¹ s⁻¹] | Ratio [2] [M⁻¹ s⁻¹] |
| --- | --- | --- |
| Cc1noc(NC(=O)N2CCC3(CC2)CC(c2ccccc2C(F)(F)F)C3)c1C |  | 1140 |
| Cc1noc(NC(=O)N2CCC3(CC2)CC(c2ccc(OC(F)(F)F)cc2)CO3)c1C (racemic) | 461 | 162 |
| COc1ccc(C2CC3(CCN(C(=O)Nc4onc(C)c4C)CC3)C2)cc1 | 585 | 1760 |
| Cc1cc(NC(=O)N2CCC3(CC2)CC(c2cccc(OC(F)(F)F)c2)C3)on1 |  | 113 |
| Cc1noc(NC(=O)N2CCC3(CC2)CC(c2ccccc2OC(F)(F)F)C3)c1C | 564 | 839 |
| Cc1noc(NC(=O)N2CCC3(CC2)CC(c2cccc(Cl)c2)CO3)c1C (racemic) | 2670 | 2040 |
| Cc1noc(NC(=O)N2CCC3(CC2)CC(c2ccccc2)C3)c1C | 679 | 2080 |
| Cc1noc(NC(=O)N2CCC3(CC2)CC(c2cccc(Cl)c2)CO3)c1C (stereo in doubt; form 1) | 1560 | 2390 |
| Cc1nnc(NC(=O)N2CCC3(CC2)CC(c2cccc(OC(F)(F)F)c2)C3)o1 | 2460 | 1530 |
| Cc1noc(NC(=O)N2CCC3(CC2)CC(c2ccc(C(F)(F)F)cc2)CO3)c1C (racemic) | 714 | 481 |
| Cc1noc(NC(=O)N2CCC3(CC2)CC(c2ccccc2)CO3)c1C (racemic) | 315 | 461 |
| Cc1noc(NC(=O)N2CCC3(CC2)CC(c2ccc(F)c(Cl)c2)CO3)c1C (racemic) | 3950 | 1580 |
| CCn1nnnc1NC(=O)N1CCC2(CC1)CC(c1cccc(OC(F)(F)F)c1)C2 | 3420 | 6940 |
| Cn1ncnc1NC(=O)N1CCC2(CC1)CC(c1cccc(OC(F)(F)F)c1)C2 |  | < 10 |
| Cn1nnnc1NC(=O)N1CCC2(CC1)CC(c1ccc(F)c(Cl)c1)C2 | 5940 | 16300 |
| Cc1noc(NC(=O)N2CCC3(CC2)CC(c2ccc(Cl)c(Cl)c2)CO3)c1C (racemic) | 4360 | 2430 |
